# Experiments:
# [1] = molecular target: T1, protoporphyrinogen oxidase (PPO) (Homo sapiens, UniProt P50336); assay: PPO-inhibition assay, human liver mitochondrial fraction; format: biochemical
# T1 sequence (P50336 1-477): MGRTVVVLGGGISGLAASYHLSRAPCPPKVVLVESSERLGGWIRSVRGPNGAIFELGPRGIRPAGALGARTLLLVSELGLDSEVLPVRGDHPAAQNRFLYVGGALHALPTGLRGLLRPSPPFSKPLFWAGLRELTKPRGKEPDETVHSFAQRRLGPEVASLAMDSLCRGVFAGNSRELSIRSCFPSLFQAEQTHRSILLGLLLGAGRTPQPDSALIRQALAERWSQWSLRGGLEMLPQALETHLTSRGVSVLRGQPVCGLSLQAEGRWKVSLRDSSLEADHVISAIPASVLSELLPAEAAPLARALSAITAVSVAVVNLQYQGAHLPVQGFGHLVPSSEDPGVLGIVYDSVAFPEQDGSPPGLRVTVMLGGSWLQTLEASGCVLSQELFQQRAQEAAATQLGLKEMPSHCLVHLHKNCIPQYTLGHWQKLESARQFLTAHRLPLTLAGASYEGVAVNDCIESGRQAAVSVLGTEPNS
# Summary of the method: (§1)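 Liver mitochondria came from pooled SD rats and humans, or were freshly kit-isolated from Crl:CD1 mice and TOYO beagles. They were used at 0.2 mg protein/mL in 100 mM Tris-HCl pH 7.5 with 0.1% Triton-X, 1 mM EDTA and 40 mM ascorbate, preincubated 10 min at 37°C, then given 0.5 µM protoporphyrinogen IX. PPIX fluorescence (ex 410/em 630 nm) was read for 60 min at 37°C. Heat-killed mitochondria gave the background, and IC50 came from 4-parameter fits over 3 runs.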
# [2] = Toxicokinetics in plasma, mouse 90-day study; format: in vivo; conditions: for AUC(0-t) / Cmax: mouse, plasma, po
# [3] = molecular target: T2, protoporphyrinogen oxidase (PPO) (Rattus norvegicus, UniProt D3ZVN7); assay: PPO-inhibition assay, rat liver mitochondrial fraction; format: biochemical
# T2 sequence (D3ZVN7 1-488): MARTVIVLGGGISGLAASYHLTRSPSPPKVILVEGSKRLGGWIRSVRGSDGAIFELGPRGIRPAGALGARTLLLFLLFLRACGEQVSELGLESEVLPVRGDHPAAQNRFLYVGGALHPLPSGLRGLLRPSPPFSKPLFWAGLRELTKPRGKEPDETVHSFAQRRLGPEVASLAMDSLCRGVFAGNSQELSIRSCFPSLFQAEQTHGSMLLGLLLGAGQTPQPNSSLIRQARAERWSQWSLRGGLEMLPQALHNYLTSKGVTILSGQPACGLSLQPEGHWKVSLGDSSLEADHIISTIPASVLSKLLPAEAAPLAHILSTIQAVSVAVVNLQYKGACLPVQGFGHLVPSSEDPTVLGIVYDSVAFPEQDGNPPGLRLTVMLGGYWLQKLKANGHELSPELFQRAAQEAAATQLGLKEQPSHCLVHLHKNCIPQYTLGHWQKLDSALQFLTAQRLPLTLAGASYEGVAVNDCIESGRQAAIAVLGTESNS
# Summary of the method: as §1
# [4] = In vitro metabolism study in liver microsomes; format: in vitro ADME; conditions: human liver microsomes
# [5] = Toxicokinetics in plasma, rat 90-day study; format: in vivo; conditions: for AUC(0-t) / Cmax: rat, plasma, po
# [6] = molecular target: T3, protoporphyrinogen oxidase (PPO) (Canis lupus familiaris, UniProt A0A8I3Q7Z3); assay: PPO-inhibition assay, dog liver mitochondrial fraction; format: biochemical
# T3 sequence (A0A8I3Q7Z3 1-480): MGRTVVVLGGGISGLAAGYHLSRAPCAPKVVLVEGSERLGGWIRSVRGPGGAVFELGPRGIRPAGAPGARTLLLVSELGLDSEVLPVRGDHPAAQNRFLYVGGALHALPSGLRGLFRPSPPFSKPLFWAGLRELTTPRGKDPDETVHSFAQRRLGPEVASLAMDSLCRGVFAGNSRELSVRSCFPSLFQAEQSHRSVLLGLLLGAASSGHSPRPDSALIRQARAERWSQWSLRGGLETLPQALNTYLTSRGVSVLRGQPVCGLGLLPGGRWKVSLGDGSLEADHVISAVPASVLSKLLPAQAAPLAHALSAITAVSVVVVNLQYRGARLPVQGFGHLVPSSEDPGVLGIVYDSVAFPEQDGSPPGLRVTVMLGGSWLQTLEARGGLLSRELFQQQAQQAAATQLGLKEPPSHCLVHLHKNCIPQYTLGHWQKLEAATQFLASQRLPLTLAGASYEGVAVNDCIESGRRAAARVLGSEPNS
# Summary of the method: as §1
# [7] = molecular target: T4, protoporphyrinogen oxidase (PPO) (Mus musculus, UniProt P51175); assay: PPO-inhibition assay, mouse liver mitochondrial fraction; format: biochemical
# T4 sequence (P51175 1-477): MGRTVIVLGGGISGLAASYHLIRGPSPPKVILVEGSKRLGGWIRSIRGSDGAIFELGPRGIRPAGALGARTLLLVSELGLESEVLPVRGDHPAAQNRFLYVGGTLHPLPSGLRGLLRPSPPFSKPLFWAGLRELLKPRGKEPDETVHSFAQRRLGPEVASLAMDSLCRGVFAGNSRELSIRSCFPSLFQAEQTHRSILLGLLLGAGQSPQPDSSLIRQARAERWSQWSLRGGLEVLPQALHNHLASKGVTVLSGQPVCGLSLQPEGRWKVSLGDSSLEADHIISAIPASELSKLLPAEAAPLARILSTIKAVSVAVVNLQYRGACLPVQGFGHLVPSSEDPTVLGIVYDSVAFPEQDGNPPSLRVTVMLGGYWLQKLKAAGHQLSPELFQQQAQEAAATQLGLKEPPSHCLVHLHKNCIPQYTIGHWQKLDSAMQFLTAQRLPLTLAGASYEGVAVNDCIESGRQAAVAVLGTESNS
# Summary of the method: as §1
# [8] = In vitro metabolism study in liver microsomes; format: in vitro ADME; conditions: mouse liver microsomes
# [9] = system: cryopreserved primary hepatocytes of humans; assay: Hepatocyte uptake assay; format: in vitro ADME; conditions: human hepatocytes (both genders), 5 µM, 37°C minus 4°C
# [10] = Toxicokinetics in plasma, dog 90-day study; format: in vivo; conditions: for Cmax: beagle, dog, plasma, po
# [11] = In vitro metabolism study in liver microsomes; format: in vitro ADME; conditions: rat liver microsomes
# [12] = system: cryopreserved primary hepatocytes of SD rats; assay: Hepatocyte uptake assay; format: in vitro ADME, rat; conditions: rats vs humans
# [13] = 90-day subchronic toxicity study with epyrifenacil in dogs; format: in vivo, dog; conditions: beagle, dog, in vivo, oral
# Summary of the method: (§2)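 Beagles, 4 per sex per group, were dosed orally with gelatin capsules at 0, 100, 300 or 1000 mg/kg/day for 90 consecutive days. The study was run to test guidelines under GLP.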
# Beagle dogs = assay: as above; format: in vivo, dog
# Summary of the method: as §2
# [14] = 90-day subchronic toxicity study with epyrifenacil in rats; format: in vivo, rat; conditions: Crl:CD(SD), rat, in vivo, oral
# Summary of the method: (§3)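 Crl:CD(SD) rats, 10 per sex per group, had free access to diet containing 0 (basal diet), 50, 300 or 800 ppm for 90 consecutive days. TK satellite groups held 4 rats per sex. The study was run to test guidelines under GLP.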
# Crl:CD(SD) rats = assay: as above; format: in vivo, rat
# Summary of the method: as §3
# [15] = Incubation of epyrifenacil without microsomal fractions; format: in vitro ADME; conditions: 30 min of incubation
# [16] = 90-day subchronic toxicity study with epyrifenacil in mice; format: in vivo; conditions: Crl:CD1(ICR), mouse, in vivo, oral
# Summary of the method: (§4)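 Crl:CD1(ICR) mice, 10 per sex per group, had free access to diet containing 0 (basal diet), 5, 25 or 100 ppm for 90 consecutive days. TK satellite groups held 24 mice per sex. The study was run to test guidelines under GLP.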
# Crl:CD1(ICR) mice = assay: as above; format: in vivo; conditions: mouse, 90-day study
# Summary of the method: as §4
# [17] = female, Crl:CD1(ICR), 4.1 mg/kg bw/day
# [18] = female, Crl:CD(SD), 19 mg/kg bw/day
# [19] = male, Crl:CD(SD), 3 mg/kg bw/day
structure (smiles),measurement,setting,value
"Cn1c(C(F)(F)F)cc(=O)n(-c2cc(Oc3cccnc3OCC(=O)O)c(Cl)cc2F)c1=O [S-3100-CA, (3-{2-chloro-4-fluoro-5-[1,2,3,6-tetrahydro-3-methyl-2,6-dioxo-4-(trifluoromethyl)pyrimidin-1-yl]phenoxy}pyridin-2-yloxy)acetic acid]",IC50,[1],12.5 ± 2.08 nM
same,AUC(0-t),[2]; [17],2240 ng·h/mL
same,Cmax,[2]; [17],135 ng/mL
same,AUC(0-t),"[2]; female, 5 ppm in diet",403 ng·h/mL
same,Cmax,"[2]; female, 5 ppm in diet",22.7 ng/mL
same,AUC(0-t),"[2]; female, 25 ppm in diet",2240 ng·h/mL
same,Cmax,"[2]; female, 25 ppm in diet",135 ng/mL
same,AUC(0-t),"[2]; female, 100 ppm in diet",14800 ng·h/mL
same,Cmax,"[2]; female, 100 ppm in diet",860 ng/mL
same,Cmax,"[2]; male, Crl:CD1(ICR), 0.7 mg/kg bw/day",12.8 ng/mL
same,Cmax,"[2]; male, 5 ppm in diet",12.8 ng/mL
same,AUC(0-t),"[2]; male, 25 ppm in diet",4580 ng·h/mL
same,Cmax,"[2]; male, 25 ppm in diet",64.9 ng/mL
same,AUC(0-t),"[2]; male, 100 ppm in diet",10100 ng·h/mL
same,Cmax,"[2]; male, 100 ppm in diet",550 ng/mL
same,IC50,[3],1.5 ± 0.36 nM
same,"S-3100-CA detected as major metabolite, share of the applied radioactivity",[4]; [14C]epyrifenacil 10 µM,no less than 80%
same,"AUC0–24 of S-3100-CA at NOAEL, fold change vs. corresponding mouse value",[5]; female rats vs female mice,2.2 fold
same,"Cmax of S-3100-CA at NOAEL, fold change vs. corresponding mouse value",[5]; female rats vs female mice,2.0 fold
same,AUC(0-t),[5]; [18],5020 ng·h/mL
same,Cmax,[5]; [18],266 ng/mL
same,AUC(0-t),"[5]; female, Crl:CD(SD), 50 ppm",879 ng·h/mL
same,Cmax,"[5]; female, 50 ppm in diet",46.5 ng/mL
same,AUC(0-t),"[5]; female, 300 ppm in diet",5020 ng·h/mL
same,Cmax,"[5]; female, 300 ppm in diet",266 ng/mL
same,AUC(0-t),"[5]; female, 800 ppm in diet",13200 ng·h/mL
same,Cmax,"[5]; female, 800 ppm in diet",756 ng/mL
same,"Cmax of S-3100-CA at NOAEL, fold change vs. corresponding mouse value",[5]; male rats vs male mice,1.6 fold
same,AUC(0-t),[5]; [19],467 ng·h/mL
same,Cmax,[5]; [19],20.7 ng/mL
same,AUC(0-t),"[5]; male, Crl:CD(SD), 50 ppm",467 ng·h/mL
same,Cmax,"[5]; male, Crl:CD(SD), 50 ppm",20.7 ng/mL
same,AUC(0-t),"[5]; male, 300 ppm in diet",4010 ng·h/mL
same,Cmax,"[5]; male, 300 ppm in diet",248 ng/mL
same,IC50,[6],11.1 ± 3.12 nM
same,IC50,[7],0.9 ± 0.3 nM
same,"S-3100-CA detected as major metabolite, share of the applied radioactivity",[8]; [14C]epyrifenacil 10 µM,no less than 80%
same,Active uptake rate into hepatocytes,[9],3.83 µL/10^6 cells/min
same,"AUC0–24 of S-3100-CA at NOAEL, fold change vs. corresponding mouse value",[10]; female dogs vs female mice,23 fold
same,"Cmax of S-3100-CA at NOAEL, fold change vs. corresponding mouse value",[10]; female dogs vs female mice,42 fold
same,Cmax,"[10]; female, 300 mg/kg bw/day",5650 ng/mL
same,Cmax,"[10]; female, 300 mg/kg/day",5650 ng/mL
same,"Cmax of S-3100-CA at NOAEL, fold change vs. corresponding mouse value",[10]; male dogs vs male mice,74 fold
same,Cmax,"[10]; male, 100 mg/kg bw/day",947 ng/mL
same,Cmax,"[10]; male, 100 mg/kg/day",947 ng/mL
same,"S-3100-CA detected as major metabolite, share of the applied radioactivity",[11]; [14C]epyrifenacil 10 µM,no less than 80%
same,"Hepatocyte uptake, times greater in rats than in humans",[12],2 times
"CCOC(=O)COc1ncccc1Oc1cc(-n2c(=O)cc(C(F)(F)F)n(C)c2=O)c(F)cc1Cl [epyrifenacil, ethyl[(3-{2-chloro-4-fluoro-5-[3-methyl-2,6-dioxo-4-(trifluoromethyl)-3,6-dihydropyrimidin-1(2H)-yl]phenoxy}pyridin-2-yl)oxy]acetate]",IC50,[1],10.2 ± 0.66 nM
same,Parent epyrifenacil detected in plasma,"[2]; mice, 90-day dietary administration (data not shown)",no measurable amount
same,IC50,[3],2.6 ± 0.05 nM
same,NOAEL at 90 days,[13]; female,300 mg/kg/day
same,NOAEL at 90 days,[13]; male,100 mg/kg/day
same,Major adverse findings,"Beagle dogs; dog, 90-day study","Increased glycogen associated with increased ALP, anemia"
same,"NOAEL, fold change vs. corresponding mouse value",Beagle dogs; female dogs vs female mice,73 fold
same,"NOAEL, fold change vs. corresponding mouse value",Beagle dogs; male dogs vs male mice,143 fold
same,Time within which epyrifenacil almost disappeared,"[4]; 10 µM, NADPH, 37°C",≤ 5 min
same,NOAEL at 90 days,[14]; female,19 mg/kg/day
same,NOAEL at 90 days,[14]; male,3 mg/kg/day
same,"NOAEL, fold change vs. corresponding mouse value",Crl:CD(SD) rats; female rats vs female mice,4.6 fold
same,"NOAEL, fold change vs. corresponding mouse value",Crl:CD(SD) rats; male rats vs male mice,4.3 fold
same,Major adverse findings,"Crl:CD(SD) rats; rat, 90-day study","Hepatocyte injury caused by porphyrin accumulation, hepatocellular hypertrophy, anemia"
same,Non-enzymatic degradation,[15],did not present any degradants
same,Parent epyrifenacil detected in plasma,"[5]; rats, 90-day dietary administration (data not shown)",no measurable amount
same,IC50,[6],7.6 ± 0.18 nM
same,IC50,[7],2.2 ± 0.03 nM
same,Time within which epyrifenacil almost disappeared,"[8]; 10 µM, NADPH, 37°C",≤ 5 min
same,Parent epyrifenacil detected in plasma,"[10]; dog plasma, 90-day oral capsule administration",not more than 0.04 µg/mL
same,Time within which epyrifenacil almost disappeared,"[11]; 10 µM, NADPH, 37°C",≤ 5 min
same,NOAEL at 90 days,[16]; female,4.1 mg/kg/day
same,NOAEL at 90 days,[16]; male,0.7 mg/kg/day
same,Major adverse findings,Crl:CD1(ICR) mice,"Hepatocyte injury caused by porphyrin accumulation, hepatocellular hypertrophy, anemia"
